Laboratory results: ChEMBL document CHEMBL1133934, “Metabolic stabilization of benzylidene ketal M(2) muscarinic receptor antagonists via halonaphthoic acid substitution” (Bioorg Med Chem Lett, 2001)

Columns and labels:
[1] = target: T1, Muscarinic acetylcholine receptor M2 (Homo sapiens, UniProt P08172); assay: Antagonistic activity against muscarinic acetylcholine receptor M2; type: functional
T1 sequence (P08172 whole entry): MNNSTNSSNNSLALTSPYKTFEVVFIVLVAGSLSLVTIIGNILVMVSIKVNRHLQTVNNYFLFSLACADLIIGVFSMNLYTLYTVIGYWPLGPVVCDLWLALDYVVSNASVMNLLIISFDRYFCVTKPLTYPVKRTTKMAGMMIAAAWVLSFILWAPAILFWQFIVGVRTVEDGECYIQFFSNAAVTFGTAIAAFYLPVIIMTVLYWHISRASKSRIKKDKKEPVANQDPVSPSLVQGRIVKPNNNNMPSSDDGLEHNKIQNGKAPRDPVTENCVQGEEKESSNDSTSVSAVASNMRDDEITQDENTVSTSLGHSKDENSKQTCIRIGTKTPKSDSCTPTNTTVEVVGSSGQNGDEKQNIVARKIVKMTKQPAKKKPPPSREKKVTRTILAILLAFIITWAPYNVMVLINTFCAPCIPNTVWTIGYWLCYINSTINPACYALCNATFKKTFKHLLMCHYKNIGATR
How it was run: (§1)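 Muscarinic receptor binding by a method described elsewhere; values are the mean of duplicates (SEM < 15%), each determination performed at least twice. Selectivity expressed as the ratio of M1 or M3 to M2 binding.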

[2] = test system: Rattus norvegicus; assay: Percent of Acetylcholine (ACh) released above baseline in rat striatum at the dose of 10 mg/kg p.o. (0-2h); type: functional; conditions: route oral
How it was run: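 Rats dosed orally at 10 mg/kg in 20% HPβCD; microdialysis of striatum measuring ACh release over the 2 h experiment. Stimulation judged against pre-injection baseline, significance p < 0.05 by Duncan's multiple range statistic.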

[3] = Pharmacokinetic property at the dose of 10 mg/kg (20% HPbetaCD) concentration in rat (0 to 6 hr) p.o.; conditions: in vivo, po
[4] = target: T1, Muscarinic acetylcholine receptor M2; assay: Antagonistic activity against Muscarinic acetylcholine receptor M2; type: functional; how it was run: as §1
[5] = target: Muscarinic acetylcholine receptors; M1 & M2 (Homo sapiens) (UniProt P11229+P08172); assay: Selectivity ratio of M1 muscarinic receptor to that of M2 muscarinic receptor; type: protein assay; how it was run: as §1
[6] = target: Muscarinic acetylcholine receptors; M2 & M3 (Homo sapiens) (UniProt P20309+P08172); assay: Selectivity ratio of M3 muscarinic receptor to that of M2 muscarinic receptor; type: protein assay; how it was run: as §1
Muscarinic acetylcholine receptors; M2 & M3 (Homo sapiens), sequence (P20309 whole entry, looked up, one chain of several): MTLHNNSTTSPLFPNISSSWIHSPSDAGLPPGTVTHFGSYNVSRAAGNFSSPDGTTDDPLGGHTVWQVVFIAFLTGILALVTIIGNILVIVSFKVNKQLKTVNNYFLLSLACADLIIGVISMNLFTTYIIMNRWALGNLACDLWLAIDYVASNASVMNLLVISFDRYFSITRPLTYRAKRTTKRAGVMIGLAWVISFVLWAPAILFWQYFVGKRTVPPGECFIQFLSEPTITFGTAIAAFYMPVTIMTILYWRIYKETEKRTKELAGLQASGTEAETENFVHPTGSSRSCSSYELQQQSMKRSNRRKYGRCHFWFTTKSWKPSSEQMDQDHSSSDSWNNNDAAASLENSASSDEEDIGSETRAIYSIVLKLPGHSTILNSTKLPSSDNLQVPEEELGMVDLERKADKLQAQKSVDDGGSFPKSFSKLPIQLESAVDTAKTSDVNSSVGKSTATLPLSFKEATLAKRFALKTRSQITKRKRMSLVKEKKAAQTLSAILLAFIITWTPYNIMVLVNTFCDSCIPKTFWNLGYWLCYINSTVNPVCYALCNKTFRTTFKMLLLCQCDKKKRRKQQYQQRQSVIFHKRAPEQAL

Muscarinic acetylcholine receptors; M1 & M2 (Homo sapiens), sequence (P11229 whole entry, looked up, one chain of several): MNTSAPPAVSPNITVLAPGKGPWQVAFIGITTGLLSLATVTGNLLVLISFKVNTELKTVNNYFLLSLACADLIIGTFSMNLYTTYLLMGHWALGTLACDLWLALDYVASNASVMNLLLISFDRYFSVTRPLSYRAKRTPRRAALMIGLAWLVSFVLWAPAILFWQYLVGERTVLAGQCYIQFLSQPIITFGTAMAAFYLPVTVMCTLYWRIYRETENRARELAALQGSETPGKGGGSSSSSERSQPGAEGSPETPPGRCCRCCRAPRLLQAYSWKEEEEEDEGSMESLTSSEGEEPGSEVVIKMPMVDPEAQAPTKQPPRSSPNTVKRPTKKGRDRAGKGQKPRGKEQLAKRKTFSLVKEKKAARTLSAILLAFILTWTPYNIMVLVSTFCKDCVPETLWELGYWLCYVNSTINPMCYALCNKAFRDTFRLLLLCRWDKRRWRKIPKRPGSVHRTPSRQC

Ki [1] [nM] | Ki [4] [nM] | Compound | MD [2] [%] | other results
0.51 |  | COc1ccc(S(=O)(=O)c2ccc(C3(C4CCN(C5CCN(C(=O)c6cccc7c(Br)cccc67)CC5)CC4)OCCO3)cc2)cc1 | 125 | AUC at 6 h [3]: 702 ng·h/mL
0.81 |  | COc1ccc(S(=O)(=O)c2ccc(C3(C4CCN(C5CCN(C(=O)c6cccc7cc(F)ccc67)CC5)CC4)OCCO3)cc2)cc1 |  | 
0.2 |  | COc1ccc(S(=O)(=O)c2ccc(C3(C4CCN(C5CCN(C(=O)c6cccc7c(F)cccc67)CC5)CC4)OCCO3)cc2)cc1 | 140 | AUC at 6 h [3]: 130 ng·h/mL
 | 0.23 | COc1ccc(S(=O)(=O)c2ccc(C3(C4CCN(C5CCN(C(=O)c6cccc7c(F)cc(F)cc67)CC5)CC4)OCCO3)cc2)cc1 | 133 | AUC at 6 h [3]: 367 ng·h/mL
0.51 |  | COc1ccc(S(=O)(=O)c2ccc(C3(C4CCN(C5CCN(C(=O)c6ccc(F)c7ccccc67)CC5)CC4)OCCO3)cc2)cc1 | 180 | 
1.2 |  | COc1ccc(S(=O)(=O)c2ccc(C3(C4CCN(C5CCN(C(=O)c6cccc7ccc(F)cc67)CC5)CC4)OCCO3)cc2)cc1 |  | 
0.14 |  | COc1ccc(S(=O)(=O)c2ccc(C3(C4CCN(C5CCN(C(=O)c6cccc7ccccc67)CC5)CC4)OCCO3)cc2)cc1 |  | 
 |  | CCCS(=O)(=O)N1CCC(N2CCC(C3(c4ccc(S(=O)(=O)c5ccc6c(c5)OCO6)cc4)OCCO3)CC2)CC1 |  | Selectivity ratio [5]: 102; Selectivity ratio [6]: 93
1.4 |  | COc1ccc(S(=O)(=O)c2ccc(C3(C4CCN(C5CCN(C(=O)c6cccc7cc(Cl)ccc67)CC5)CC4)OCCO3)cc2)cc1 |  | 
 | 0.29 | COc1ccc(S(=O)(=O)c2ccc(C3(C4CCN(C5CCN(C(=O)c6cccc7c(F)ccc(F)c67)CC5)CC4)OCCO3)cc2)cc1 | 120 | 
 | 0.99 | COc1ccc(S(=O)(=O)c2ccc(C3(C4CCN(C5CCN(C(=O)c6cccc7cccc(F)c67)CC5)CC4)OCCO3)cc2)cc1 |  | 
 | 33.3 | CCCS(=O)(=O)N1CCC(N2CCC(C3(c4ccc(S(=O)(=O)c5ccc(OC)cc5)cc4)OCCO3)CC2)CC1 |  | Selectivity ratio [5]: 18.3; Selectivity ratio [6]: 25.3
